What was measured:
[1] = test system: Alpha-1B adrenergic receptor (Cavia porcellus); assay: Antagonist affinity was expressed as apparent pKb at Alpha-1B adrenergic receptor on isolated Guinea pig spleen (Alpha-1B)
[2] = biological target: T1, Alpha-1A adrenergic receptor (Rattus norvegicus) (UniProt P43140); assay: Antagonist affinity was expressed as apparent pKb at Alpha-1A adrenergic receptor on isolated rat prostatic vas deferens (alpha1A).; assay type: functional, tissue-based
T1 sequence (whole entry): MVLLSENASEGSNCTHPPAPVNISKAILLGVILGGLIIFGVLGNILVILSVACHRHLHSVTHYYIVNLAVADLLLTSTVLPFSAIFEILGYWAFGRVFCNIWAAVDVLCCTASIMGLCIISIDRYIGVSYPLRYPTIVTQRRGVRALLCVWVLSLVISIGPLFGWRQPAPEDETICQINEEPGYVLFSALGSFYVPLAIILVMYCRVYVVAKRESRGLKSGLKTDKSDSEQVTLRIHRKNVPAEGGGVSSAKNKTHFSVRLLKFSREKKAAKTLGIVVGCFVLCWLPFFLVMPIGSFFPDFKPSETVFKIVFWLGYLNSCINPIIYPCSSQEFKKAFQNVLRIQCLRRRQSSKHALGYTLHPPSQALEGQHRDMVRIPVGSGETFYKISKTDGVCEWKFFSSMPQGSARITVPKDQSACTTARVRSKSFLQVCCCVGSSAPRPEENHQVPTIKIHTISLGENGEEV
How it was run: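 Rat prostatic vas deferens in Tyrode with 0.1 μM cocaine. Equilibrated 60 min, primed twice with 10 μM noradrenaline, then a control cumulative (–)-noradrenaline curve recorded isometrically. Antagonist equilibrated 30 min before a repeat curve. Apparent pKb = log(DR−1) − log[B], with DR as the ratio of agonist EC50 with/without antagonist. 2–3 antagonist concentrations, each tested four times.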

[3] = biological target: T2, Alpha-1B adrenergic receptor (Homo sapiens) (UniProt P35368); assay: The binding affinity was evaluated on cloned human Alpha-1B adrenergic receptor expressed in chinese hamster ovary(CHO) cells by using [3H]prazosin as radioligand.; assay type: cell-based
T2 sequence (whole entry): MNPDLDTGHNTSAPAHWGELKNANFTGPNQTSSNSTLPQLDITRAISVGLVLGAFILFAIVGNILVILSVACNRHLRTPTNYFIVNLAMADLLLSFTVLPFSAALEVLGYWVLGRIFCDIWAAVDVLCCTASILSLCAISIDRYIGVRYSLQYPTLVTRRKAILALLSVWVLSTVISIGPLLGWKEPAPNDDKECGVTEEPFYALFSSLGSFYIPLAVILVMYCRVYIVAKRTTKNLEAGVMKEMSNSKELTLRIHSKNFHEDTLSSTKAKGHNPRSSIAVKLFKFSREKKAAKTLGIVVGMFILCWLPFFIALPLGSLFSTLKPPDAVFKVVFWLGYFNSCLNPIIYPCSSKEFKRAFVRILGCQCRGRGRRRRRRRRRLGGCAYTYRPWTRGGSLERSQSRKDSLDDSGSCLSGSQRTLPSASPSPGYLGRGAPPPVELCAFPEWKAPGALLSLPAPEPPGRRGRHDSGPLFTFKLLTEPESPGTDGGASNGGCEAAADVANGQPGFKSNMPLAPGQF
How it was run: (§1)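 Membranes (30 μg protein) from CHO cells stably expressing each human α1 subtype, in 50 mM Tris-HCl pH 7.4. Incubated with 0.1–0.4 nM [3H]prazosin for 30 min at 25 °C, competitor 1 pM–10 μM. Nonspecific binding with 10 μM phentolamine. Ki by Cheng-Prusoff. 2–3 experiments in triplicate.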

[4] = biological target: T2, Alpha-1B adrenergic receptor (Homo sapiens); assay: The binding affinity was evaluated on cloned human alpha-1B adrenergic receptor expressed in chinese hamster ovary(CHO) cells by using [3H]prazosin as radioligand.; assay type: cell-based
How it was run: as §1

[5] = biological target: T3, Alpha-1A adrenergic receptor (Homo sapiens) (UniProt P35348); assay: The binding affinity was evaluated on cloned human alpha-1A adrenergic receptor expressed in chinese hamster ovary(CHO) cells by using [3H]prazosin as radioligand.; assay type: cell-based
T3 sequence (whole entry): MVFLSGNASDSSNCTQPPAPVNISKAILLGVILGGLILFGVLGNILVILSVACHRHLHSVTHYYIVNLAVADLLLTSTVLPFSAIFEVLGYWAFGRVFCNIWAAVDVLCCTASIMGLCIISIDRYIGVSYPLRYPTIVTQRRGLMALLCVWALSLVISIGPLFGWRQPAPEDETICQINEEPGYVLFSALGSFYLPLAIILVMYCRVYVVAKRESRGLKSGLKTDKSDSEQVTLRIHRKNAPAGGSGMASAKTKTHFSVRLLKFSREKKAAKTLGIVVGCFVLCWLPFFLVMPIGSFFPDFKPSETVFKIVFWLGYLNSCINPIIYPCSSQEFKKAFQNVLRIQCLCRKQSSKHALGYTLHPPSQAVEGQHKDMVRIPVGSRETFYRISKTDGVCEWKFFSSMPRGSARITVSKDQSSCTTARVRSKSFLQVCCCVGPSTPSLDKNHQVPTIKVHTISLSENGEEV
How it was run: as §1

[6] = biological target: T4, Alpha-1D adrenergic receptor (Rattus norvegicus) (UniProt P23944); assay: Antagonist affinity was expressed as apparent pKb at alpha-1D adrenergic receptor on isolated rat thoracic aorta (Alpha-1D adrenergic receptor); assay type: functional, tissue-based
T4 sequence (whole entry): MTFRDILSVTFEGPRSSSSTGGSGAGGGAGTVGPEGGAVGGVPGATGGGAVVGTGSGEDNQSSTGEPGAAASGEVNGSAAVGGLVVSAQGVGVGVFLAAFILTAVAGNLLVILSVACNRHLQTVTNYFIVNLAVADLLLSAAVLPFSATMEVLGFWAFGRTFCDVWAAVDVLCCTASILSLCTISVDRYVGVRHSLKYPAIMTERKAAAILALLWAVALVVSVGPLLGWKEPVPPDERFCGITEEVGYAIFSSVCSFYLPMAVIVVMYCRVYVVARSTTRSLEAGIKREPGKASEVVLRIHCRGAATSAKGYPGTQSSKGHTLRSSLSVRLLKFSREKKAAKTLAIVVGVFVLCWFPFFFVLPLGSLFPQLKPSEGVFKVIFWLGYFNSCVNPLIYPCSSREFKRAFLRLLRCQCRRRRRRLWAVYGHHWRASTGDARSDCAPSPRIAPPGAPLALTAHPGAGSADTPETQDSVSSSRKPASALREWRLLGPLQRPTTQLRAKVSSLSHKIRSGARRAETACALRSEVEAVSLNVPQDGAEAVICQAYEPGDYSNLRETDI
How it was run: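 Helicoidal strips of rat thoracic aorta at 1 g tension, with 0.1 μM cocaine and 1 μM propranolol. After ≥1 h equilibration, cumulative (–)-noradrenaline curves at 30-min intervals; the third served as control. Antagonist equilibrated 30 min before the fourth curve. Apparent pKb from log(DR−1) − log[B], 2–3 antagonist concentrations, each tested four times.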

[7] = biological target: Adrenergic receptor alpha-2 (Rattus norvegicus) (UniProt P22086+P19328+P22909); assay: The binding affinity was evaluated on Alpha-2 adrenergic receptor expressed in rat cortex by using [3H]rauwolscine as radioligand.
How it was run: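 Male Sprague-Dawley rat cerebral cortex membranes, washed in Tris-HCl pH 7.4 and resuspended with 10 μM pargyline and 0.1% ascorbic acid. Incubated 30 min at 25 °C with 0.5–1.5 nM [3H]rauwolscine. Nonspecific binding with 10 μM phentolamine. Filtration on PEI-treated filters. Ki by Cheng-Prusoff. 2–3 experiments in triplicate.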

Row | SMILES | pKb [1] | pKb [2] | pKi [3] | pKi [4] | pKi [5] | pKb [6] | pKi [7]
1 | COc1cccc(OC)c1OCCNCCOc1ccccc1OCc1ccccc1 | 7.87 | 8.39 | 9.27 |  |  |  | 
2 | COc1cccc(OC)c1OCCNCC1C(=O)c2ccccc2OC1c1ccccc1 (stereo not given) |  |  |  | 6.84 | 9.22 | 6.98 | 
3 | COc1cccc(OC)c1OCCNCC1Oc2ccccc2CC1c1ccccc1 (stereo in doubt; 7) | 5.54 | 7.36 | 6.58 |  |  |  | < 6

From ChEMBL document CHEMBL1132324, “Structure-activity relationships in 1,4-benzodioxan-related compounds. 6. Role of the dioxane unit on selectivity for alpha(1)-adrenoreceptor subtypes” (J Med Chem, 1999)
